proCasp7 act = counter-screen for procaspase-3 activators: activators of human procaspase-7 | activation, % at 8.5 µM | AID 463210 | P55210 | hit rate 0.093% among 330,000 | recombinant procaspase-7, Ac-DEVD-pNA absorbance 405 nm; D23A/D198A/D206A triple mutant, cannot self-cleave; scale: DMSO 0, 5 µM enzyme 100;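 active = percent activation above the screen-wide mean plus 3 SD, cut at about 25% in these data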
Target sequence (P55210 whole entry D23A/D198A/D206A): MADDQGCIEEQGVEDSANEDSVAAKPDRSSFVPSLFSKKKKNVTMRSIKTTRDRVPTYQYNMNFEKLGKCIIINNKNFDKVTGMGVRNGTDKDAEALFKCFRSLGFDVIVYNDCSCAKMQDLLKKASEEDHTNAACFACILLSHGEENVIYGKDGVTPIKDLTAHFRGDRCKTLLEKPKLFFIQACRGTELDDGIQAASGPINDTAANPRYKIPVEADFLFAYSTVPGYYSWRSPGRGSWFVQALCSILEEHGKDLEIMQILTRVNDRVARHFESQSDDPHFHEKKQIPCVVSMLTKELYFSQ
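System: Procaspase-7 triple mutant (PC-7 D3A); measure: % activation from two-timepoint absorbance difference, scaled to controls; times: 1 h compound preincubation, 2 h substrate cleavage, 25 °C; also added: Ac-DEVD-pNA substrate, 400 µM as added; measured by: Epi-absorbance of released pNA at 405 nm, two timepoints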
Tb MetRS inh = Trypanosoma brucei MetRS inhibition; purified T. brucei MetRS, ATP depletion, Kinase-Glo luminescence; inhibition, % at 11.9 µM; hit rate 0.4% among 360,000;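 active = inhibition above a per-plate cutoff of the control wells' mean inhibition plus 3 SD, cut at about 5.5% in these data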;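 also: 0% = DMSO wells median and 100% = median of wells with control inhibitor compound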
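Assay system: T. brucei methionyl-tRNA synthetase, purified | Medium: HEPES buffer with MgCl2, KCl, DTT, spermine, BSA, pyrophosphatase | Compound: 11.9 µM single point | Incubation: 15 min enzyme-compound preincubation, 2 h reaction, 10 min detection, 25 °C | Measured by: Kinase-Glo luciferase luminescence reporting remaining unconsumed ATP | Measure: % inhibition normalized to control-well medians | Replication: Singlicate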
bovine MsrA act = activators of bovine methionine sulfoxide reductase A. purified bovine MsrA, absorbance read-out. activation, % at 10.6 µM. hit rate 0.3% among 360,000. AID 602163; in the data active = activation above about 7.5%;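 also: 0% = vehicle and 100% = reference activator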
procasp3 activ = activates human procaspase-3 | AID 463141 | recombinant procaspase-3 D3A, Ac-DEVD-pNA absorbance 405 nm | hit rate 0.11% among 330,000 | activation, % at 8.5 µM | P42574;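 active = activation above the mean of all tested compounds plus 3 SD, cut at about 21% in these data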;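 also: 0% = DMSO alone and 100% = DMSO wells spiked with extra 5 µM PC-3 D3A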
Target sequence (P42574 whole entry D9A/D28A/D175A): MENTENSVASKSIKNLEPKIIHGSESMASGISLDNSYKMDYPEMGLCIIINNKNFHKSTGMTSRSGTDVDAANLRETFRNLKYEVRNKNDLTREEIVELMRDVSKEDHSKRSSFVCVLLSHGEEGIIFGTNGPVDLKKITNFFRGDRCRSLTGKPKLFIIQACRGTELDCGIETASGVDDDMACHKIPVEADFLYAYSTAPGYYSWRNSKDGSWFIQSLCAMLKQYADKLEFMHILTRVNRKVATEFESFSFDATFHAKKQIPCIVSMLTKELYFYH
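Test system: Procaspase-3 D3A mutant, all three cleavage aspartates alanine | Dosing: Single dose, 8.5 µM nominal compound, 0.8% DMSO | Schedule: 1 h preincubation, 2 h reaction | Technique: 405 nm absorbance of p-nitroaniline, reads at 0 and 120 min | Repeats: One well per compound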
MsrA inhibitor = bovine MsrA inhibition; purified bovine MsrA, absorbance read-out; inhibition, % at 15.5 µM; hit rate 0.75% among 360,000;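 also: 0% = vehicle wells with enzyme and 100% = reference inhibitor wells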
MsrA conf = confirmation of bovine MsrA inhibitors; shares compounds with MsrA inhibitor; purified bovine MsrA, absorbance read-out; inhibition, % at 15.5 µM; hit rate 41% among 2,300; AID 651822;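 also: coupled to thioredoxin reductase with NADPH and selenocystamine and DMSO as substrate; 0% = vehicle only and 100% = full effect of reference inhibitor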
Active calls of the source: *. A selection: hits, their analogues and other compounds. The true share with any hit is near 1.5%. Rule as the data show it, unless noted: active = inhibition above about 4.5%; inactive = the rest.

How did CC1(C)Cc2c(c(=S)nc(-c3ccccc3)n2CCOCCO)CO1 do in these assays?
proCasp7 act: -2; Tb MetRS inh: 0; bovine MsrA act: 1; procasp3 activ: -4; MsrA inhibitor: 1

Results for O=C(/C(C=Nc1cccc(C(F)(F)F)c1)=C(/O)c1ccco1)C(F)(F)F ?
proCasp7 act: 0; Tb MetRS inh: 0; bovine MsrA act: -4; procasp3 activ: -8; MsrA inhibitor: 2

How did O=C(Nc1ccc2nc(-c3cccs3)[nH]c2c1)c1cccs1 do in these assays?
proCasp7 act: -7; Tb MetRS inh: 0; bovine MsrA act: -2; procasp3 activ: -5; MsrA inhibitor: 2

Results for O=S1(=O)CCC(N(N=Cc2ccco2)c2ccccc2)C1 (centres undefined) ?
MsrA inhibitor: 1

Results for NC(=O)NCc1cccc(Cl)c1 ?
proCasp7 act: 12; Tb MetRS inh: 0; bovine MsrA act: -3; procasp3 activ: -8; MsrA inhibitor: -1

What do the screens show for `O=C(CCNS(=O)(=O)c1ccc(Br)s1)NC1CCCC1`?
proCasp7 act: 9; Tb MetRS inh: 0; bovine MsrA act: -2; procasp3 activ: 8; MsrA inhibitor: 1

How did COC(=O)N/N=C\C=C\c1ccc2c(c1)OCO2 do in these assays?
proCasp7 act: 6; Tb MetRS inh: -1; bovine MsrA act: -10; procasp3 activ: 8; MsrA inhibitor: 3

Results for O=C(CC1S/C(=N/N=C/c2ccco2)NC1=O)Nc1ccccc1 (centres undefined) ?
proCasp7 act: 0; Tb MetRS inh: 0; bovine MsrA act: -3; procasp3 activ: -2; MsrA inhibitor: 5.3*; MsrA conf: 5.3*

What do the screens show for `CCCCOn1c(C)c(C(=O)OCC)c2c3no[n+]([O-])c3ccc21`?
proCasp7 act: -9; Tb MetRS inh: 0; bovine MsrA act: -2; procasp3 activ: 3; MsrA inhibitor: 0

What do the screens show for `COc1cc(C)c(/C=C/C(C)=C/C=C/C(C)=C/C(=O)O)c(C)c1C`?
proCasp7 act: -4; Tb MetRS inh: -1; bovine MsrA act: -7; procasp3 activ: -7; MsrA inhibitor: 4.7*; MsrA conf: 4

How did COc1cc(/C=N/Nc2ccccn2)cc(OC)c1O do in these assays?
proCasp7 act: -11; Tb MetRS inh: 0; bovine MsrA act: -4; procasp3 activ: 0; MsrA inhibitor: 6.0*; MsrA conf: 5

How did CCCC1=[N+](CC(=O)c2ccccc2)CCn2c(C)ccc21 do in these assays?
proCasp7 act: -3; Tb MetRS inh: 0; bovine MsrA act: -2; procasp3 activ: -2; MsrA inhibitor: 5.2*; MsrA conf: 4.6*

How did CCOC(=O)c1csc(NC(=O)c2cc(=O)c3ccccc3o2)n1 do in these assays?
proCasp7 act: -4; Tb MetRS inh: -1; bovine MsrA act: -8; procasp3 activ: 1; MsrA inhibitor: 4.7*; MsrA conf: 4

What do the screens show for `Cc1ccc(S(=O)(=O)N(C)[C@H]2C[C@H]3c4cc(-c5ccc6c(c5)OCO6)ccc4CCN3C[C@H]2[C@H](C)O)cc1`?
MsrA inhibitor: 1

Results for CN1/C(=C\C=Nc2cc(S(=O)(=O)N3CCOCC3)ccc2N2CCOCC2)C(C)(C)c2ccccc21 ?
proCasp7 act: 12; Tb MetRS inh: 0; bovine MsrA act: -1; procasp3 activ: -4; MsrA inhibitor: 7.6*; MsrA conf: 2

Results for COCCNc1nc(Nc2ccc(C#N)cc2)c2sccc2n1 ?
Tb MetRS inh: 0; bovine MsrA act: -2; MsrA inhibitor: 5.1*; MsrA conf: 2

What do the screens show for `c1ccc(-c2nc3nc4ccccc4nc3n2CC2CCCO2)cc1` (centres undefined)?
proCasp7 act: 6; Tb MetRS inh: 0; bovine MsrA act: -5; procasp3 activ: -2; MsrA inhibitor: 5.2*; MsrA conf: 5.2*

How did O=C(O)c1ccc(/C=N/NC(=O)c2cc3ccccc3cc2O)cc1 do in these assays?
proCasp7 act: 3; Tb MetRS inh: 5; bovine MsrA act: -8; procasp3 activ: 1; MsrA inhibitor: 5.0*; MsrA conf: 3

How did COCCNC(=O)/C(C#N)=C/c1cccc(/C=C(\C#N)C(=O)NCCOC)c1 do in these assays?
proCasp7 act: -7; Tb MetRS inh: 0; bovine MsrA act: -2; procasp3 activ: -6; MsrA inhibitor: -1

What do the screens show for `Cn1c(CC(=O)Nc2ccc(F)cc2)nnc1SCC(=O)Nc1nncs1`?
proCasp7 act: 12; Tb MetRS inh: 0; bovine MsrA act: 1; procasp3 activ: -5; MsrA inhibitor: 0

What do the screens show for `CCOC(=O)c1c(C)[nH]sc1=S`?
Tb MetRS inh: 0; bovine MsrA act: 5; MsrA inhibitor: 4.9*; MsrA conf: 3

How did O=C(O)c1ccc(/C=N/Nc2ccc(F)cc2F)cc1 do in these assays?
proCasp7 act: 6; Tb MetRS inh: -1; bovine MsrA act: -4; procasp3 activ: -4; MsrA inhibitor: 5.6*; MsrA conf: 4

How did CC1(C)CCC(=NNC(N)=S)CC1 do in these assays?
Tb MetRS inh: -1; bovine MsrA act: -7; MsrA inhibitor: 0

Results for COc1cccc(Nc2cc(C)c3ccccc3n2)c1 ?
proCasp7 act: -5; Tb MetRS inh: 1; bovine MsrA act: -4; procasp3 activ: 1; MsrA inhibitor: 2

Results for Cc1cc(=O)oc(C)c1C(=O)NCCC(C)C ?
proCasp7 act: 5; Tb MetRS inh: 1; bovine MsrA act: -6; procasp3 activ: -6; MsrA inhibitor: 5.5*; MsrA conf: 5.0*

How did CCN=C1NC(c2ccccc2)C(C(=O)OC)=C(C)N1Cc1ccc(C(F)(F)F)cc1 (centres undefined) do in these assays?
MsrA inhibitor: -2

What do the screens show for `COc1ccc(/C=N/NC(=O)c2cccnc2)cc1COc1ccc([N+](=O)[O-])c(C)c1`?
proCasp7 act: -1; Tb MetRS inh: 1; bovine MsrA act: -4; procasp3 activ: -10; MsrA inhibitor: 4.7*; MsrA conf: 1

Results for COc1cc(/C=N/NC(=S)NCCN2CCOCC2)cc(OC)c1O ?
proCasp7 act: -9; Tb MetRS inh: -1; bovine MsrA act: -8; procasp3 activ: -1; MsrA inhibitor: 5.2*; MsrA conf: 5.7*

What do the screens show for `COC(=O)c1cc2c(c3c4cc(OC)ccc4n(S(=O)(=O)c4ccc(OC)cc4)c13)C(=O)N(Cc1ccc(C(F)(F)F)cc1)C2`?
MsrA inhibitor: 0

How did COc1cccc(CNC(=O)[C@H]2CCCN2C(=O)[C@H]2CCCN2C(=O)c2ccc(C)cc2)c1 do in these assays?
MsrA inhibitor: 1

Results for COc1ccc(/C=N/NC(=O)c2ccc3nc[nH]c3c2)c(OC)c1OC ?
proCasp7 act: 0; Tb MetRS inh: -1; bovine MsrA act: -14; procasp3 activ: -1; MsrA inhibitor: 5.1*; MsrA conf: 2

What do the screens show for `O=[N+]([O-])c1cccc(-c2nnc(-c3ccccc3)o2)c1`?
proCasp7 act: 7; Tb MetRS inh: 0; bovine MsrA act: 0; procasp3 activ: 2; MsrA inhibitor: 0

Screening results as filed in PubChem.
